Test results published in ChEMBL document CHEMBL5696442, “Discovery of type II inhibitors of TGFβ-activated kinase 1 (TAK1) and mitogen-activated protein kinase kinase kinase kinase 2 (MAP4K2)” (J Med Chem, 2015).
Activity calls are given as the source filed them. The calls are words filed in the database; no cut-off is given here.

Key:
[1] = target: T1, Serine/threonine-protein kinase STK11 (Homo sapiens) (UniProt Q15831); assay: Inhibition of LKB1 Lys2 labeling site in human Huh-7 cells at 1 uM by KiNativ Profiling analysis relative to control; type: cell-based
T1 sequence (whole entry): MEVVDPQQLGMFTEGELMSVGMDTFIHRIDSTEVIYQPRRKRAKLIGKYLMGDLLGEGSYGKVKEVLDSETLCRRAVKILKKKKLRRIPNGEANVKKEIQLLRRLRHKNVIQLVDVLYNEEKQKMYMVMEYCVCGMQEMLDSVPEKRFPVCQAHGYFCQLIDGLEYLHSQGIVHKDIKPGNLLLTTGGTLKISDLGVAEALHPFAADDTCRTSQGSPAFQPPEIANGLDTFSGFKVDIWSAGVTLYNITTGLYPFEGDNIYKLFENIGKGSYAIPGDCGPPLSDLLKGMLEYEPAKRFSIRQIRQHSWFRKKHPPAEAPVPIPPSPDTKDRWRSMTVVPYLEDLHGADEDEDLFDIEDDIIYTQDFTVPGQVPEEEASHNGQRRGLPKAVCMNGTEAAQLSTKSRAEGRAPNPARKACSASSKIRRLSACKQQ

[2] = target: T2, Phosphatidylinositol 5-phosphate 4-kinase type-2 gamma (Homo sapiens) (UniProt Q8TBX8); assay: Inhibition of PIP4K2C ATP labeling site harbouring TLVIKEVSSEDIADMHSNLSNYHQYIVK in human Huh-7 cells at 1 uM by KiNativ Profiling analysis relative to control; type: cell-based
T2 sequence (whole entry): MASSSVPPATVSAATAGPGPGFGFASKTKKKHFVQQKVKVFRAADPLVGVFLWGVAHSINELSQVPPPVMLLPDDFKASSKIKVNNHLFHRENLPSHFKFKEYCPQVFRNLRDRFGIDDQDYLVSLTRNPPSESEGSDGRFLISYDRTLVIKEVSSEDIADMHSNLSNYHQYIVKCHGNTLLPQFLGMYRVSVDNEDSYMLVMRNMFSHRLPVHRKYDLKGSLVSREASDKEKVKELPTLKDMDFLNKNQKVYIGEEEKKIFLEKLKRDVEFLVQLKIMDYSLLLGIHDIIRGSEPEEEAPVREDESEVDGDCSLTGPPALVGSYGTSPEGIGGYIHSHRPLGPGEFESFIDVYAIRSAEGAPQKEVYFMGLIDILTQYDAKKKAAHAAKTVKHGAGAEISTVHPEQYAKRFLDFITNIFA

[3] = target: Cyclin-dependent kinase 10 (Homo sapiens) (UniProt Q15131); assay: Inhibition of CDK10 Lys2 labeling site in human Huh-7 cells at 1 uM by KiNativ Profiling analysis relative to control; type: cell-based
[4] = target: Tyrosine-protein kinase Fes/Fps (Homo sapiens, UniProt P07332); assay: Inhibition of FES (unknown origin) at 10 uM by Ambit Kinomescan binding assay relative to control; values are per cent of control
[5] = target: Mitogen-activated protein kinase 10 (Homo sapiens, UniProt P53779); assay: Inhibition of JNK3 (unknown origin) at 10 uM by Ambit Kinomescan binding assay relative to control
[6] = target: Mitogen-activated protein kinase 14 (Homo sapiens, UniProt Q16539); assay: Inhibition of p38a in human Huh-7 cells at 10 uM by KiNativ Profiling analysis relative to control; type: cell-based
[7] = target: T3, Mitogen-activated protein kinase kinase kinase kinase 2 (Homo sapiens) (UniProt Q12851); assay: Inhibition of MAP4K2 Lys2 labeling site in human A-375 cells at 5 uM by KiNativ Profiling analysis relative to control; type: cell-based
T3 sequence (whole entry): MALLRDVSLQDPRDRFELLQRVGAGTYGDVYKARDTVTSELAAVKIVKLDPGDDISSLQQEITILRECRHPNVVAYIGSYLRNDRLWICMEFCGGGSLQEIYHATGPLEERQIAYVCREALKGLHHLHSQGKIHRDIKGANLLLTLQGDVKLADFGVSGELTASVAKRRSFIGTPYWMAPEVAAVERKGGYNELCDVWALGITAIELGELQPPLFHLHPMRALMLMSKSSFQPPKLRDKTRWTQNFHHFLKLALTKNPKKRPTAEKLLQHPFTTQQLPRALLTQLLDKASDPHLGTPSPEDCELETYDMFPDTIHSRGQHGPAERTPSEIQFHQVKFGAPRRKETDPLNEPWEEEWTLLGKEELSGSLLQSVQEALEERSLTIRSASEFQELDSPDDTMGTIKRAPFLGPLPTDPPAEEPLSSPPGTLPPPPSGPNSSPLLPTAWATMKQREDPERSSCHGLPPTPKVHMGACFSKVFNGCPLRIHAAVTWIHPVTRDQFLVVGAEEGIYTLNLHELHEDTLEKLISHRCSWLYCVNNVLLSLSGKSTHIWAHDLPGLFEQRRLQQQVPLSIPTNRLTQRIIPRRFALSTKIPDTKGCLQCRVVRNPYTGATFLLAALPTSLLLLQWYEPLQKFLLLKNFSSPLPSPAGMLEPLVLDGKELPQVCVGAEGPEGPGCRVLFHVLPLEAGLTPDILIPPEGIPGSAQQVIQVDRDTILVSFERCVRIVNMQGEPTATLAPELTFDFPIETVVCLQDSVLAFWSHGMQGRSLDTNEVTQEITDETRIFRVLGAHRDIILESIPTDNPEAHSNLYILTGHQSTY

[8] = target: Testis-specific serine/threonine-protein kinase 1 (Homo sapiens) (UniProt Q9BXA7); assay: Inhibition of TSSK1B (unknown origin) at 10 uM by Ambit Kinomescan binding assay
[9] = target: Cyclin-dependent kinase 18 (Homo sapiens) (UniProt Q07002); assay: Inhibition of PCTK3 (unknown origin) at 1 uM by Ambit Kinomescan binding assay relative to control
Outline: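 In vitro ATP-site competition binding assay against a panel of over 420 kinases (KinomeScan), with compound tested at 10 or 1 μM.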

[10] = system: Mast/stem cell growth factor receptor Kit (Homo sapiens), P10721 [D816H]; assay: Inhibition of KIT D816H mutant (unknown origin) at 1 uM by Ambit Kinomescan binding assay relative to control; values are per cent of control
[11] = target: Serine/threonine-protein kinase 4 (Homo sapiens) (UniProt Q13043); assay: Inhibition of MST1 Lys1 labeling site harbouring ETGQIVAIKQVPVESDLQEIIK in human A-375 cells at 0.5 uM by KiNativ Profiling analysis relative to control
[12] = target: Serine/threonine-protein kinase SIK2 (Homo sapiens) (UniProt Q9H0K1); assay: Inhibition of SIK2 (unknown origin) at 1 uM by Ambit Kinomescan binding assay relative to control
[13] = target: Phosphatidylinositol 4-kinase beta (Homo sapiens) (UniProt Q9UBF8); assay: Inhibition of PI4KB ATP labeling site harbouring VPHTQAVVLNSKDKAPYLIYVEVLECENFDTTSVPAR in human A-375 cells at 5 uM by KiNativ Profiling analysis relative to control; type: cell-based
[14] = target: Serine/threonine-protein kinase mTOR (Homo sapiens) (UniProt P42345); assay: Inhibition of MTOR (unknown origin) at 1 uM by Ambit Kinomescan binding assay relative to control

Mast/stem cell growth factor receptor Kit (Homo sapiens), P10721 [D816H], sequence (P10721 whole entry D816H): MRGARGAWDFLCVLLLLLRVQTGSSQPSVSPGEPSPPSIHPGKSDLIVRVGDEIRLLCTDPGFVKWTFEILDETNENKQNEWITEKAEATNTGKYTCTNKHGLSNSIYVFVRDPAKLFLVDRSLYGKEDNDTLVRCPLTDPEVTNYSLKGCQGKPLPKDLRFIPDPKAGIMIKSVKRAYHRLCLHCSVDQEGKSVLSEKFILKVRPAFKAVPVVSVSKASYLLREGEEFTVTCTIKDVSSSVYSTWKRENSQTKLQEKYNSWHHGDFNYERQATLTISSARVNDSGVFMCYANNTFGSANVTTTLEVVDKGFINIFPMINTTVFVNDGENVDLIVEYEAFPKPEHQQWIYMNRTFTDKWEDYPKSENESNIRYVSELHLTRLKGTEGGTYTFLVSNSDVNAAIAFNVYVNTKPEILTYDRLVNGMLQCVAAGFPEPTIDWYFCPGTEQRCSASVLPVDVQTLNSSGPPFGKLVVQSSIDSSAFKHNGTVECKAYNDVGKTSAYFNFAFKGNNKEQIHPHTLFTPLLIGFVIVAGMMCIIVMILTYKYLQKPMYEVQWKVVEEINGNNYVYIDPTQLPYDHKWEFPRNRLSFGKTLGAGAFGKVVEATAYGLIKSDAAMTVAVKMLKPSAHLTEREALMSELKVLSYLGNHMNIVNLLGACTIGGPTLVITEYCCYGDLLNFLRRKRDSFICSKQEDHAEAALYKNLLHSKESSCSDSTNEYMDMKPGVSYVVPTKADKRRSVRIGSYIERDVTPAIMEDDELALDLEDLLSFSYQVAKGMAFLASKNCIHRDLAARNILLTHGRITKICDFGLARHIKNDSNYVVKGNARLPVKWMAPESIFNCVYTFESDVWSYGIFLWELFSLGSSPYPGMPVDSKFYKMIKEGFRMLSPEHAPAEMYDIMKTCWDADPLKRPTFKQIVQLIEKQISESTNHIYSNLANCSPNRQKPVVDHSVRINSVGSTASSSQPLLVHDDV
Testis-specific serine/threonine-protein kinase 1 (Homo sapiens), sequence (Q9BXA7 whole entry): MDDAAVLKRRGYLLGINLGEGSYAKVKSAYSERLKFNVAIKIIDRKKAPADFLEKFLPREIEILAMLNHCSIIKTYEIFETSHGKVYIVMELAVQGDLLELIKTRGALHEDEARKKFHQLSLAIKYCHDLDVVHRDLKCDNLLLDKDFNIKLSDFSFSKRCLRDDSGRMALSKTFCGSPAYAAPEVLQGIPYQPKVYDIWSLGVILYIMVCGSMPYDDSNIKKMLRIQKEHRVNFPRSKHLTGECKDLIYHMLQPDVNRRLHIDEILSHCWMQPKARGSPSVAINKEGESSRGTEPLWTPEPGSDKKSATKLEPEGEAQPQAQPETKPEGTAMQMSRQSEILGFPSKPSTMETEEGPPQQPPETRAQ
Serine/threonine-protein kinase SIK2 (Homo sapiens), sequence (Q9H0K1 whole entry, looked up): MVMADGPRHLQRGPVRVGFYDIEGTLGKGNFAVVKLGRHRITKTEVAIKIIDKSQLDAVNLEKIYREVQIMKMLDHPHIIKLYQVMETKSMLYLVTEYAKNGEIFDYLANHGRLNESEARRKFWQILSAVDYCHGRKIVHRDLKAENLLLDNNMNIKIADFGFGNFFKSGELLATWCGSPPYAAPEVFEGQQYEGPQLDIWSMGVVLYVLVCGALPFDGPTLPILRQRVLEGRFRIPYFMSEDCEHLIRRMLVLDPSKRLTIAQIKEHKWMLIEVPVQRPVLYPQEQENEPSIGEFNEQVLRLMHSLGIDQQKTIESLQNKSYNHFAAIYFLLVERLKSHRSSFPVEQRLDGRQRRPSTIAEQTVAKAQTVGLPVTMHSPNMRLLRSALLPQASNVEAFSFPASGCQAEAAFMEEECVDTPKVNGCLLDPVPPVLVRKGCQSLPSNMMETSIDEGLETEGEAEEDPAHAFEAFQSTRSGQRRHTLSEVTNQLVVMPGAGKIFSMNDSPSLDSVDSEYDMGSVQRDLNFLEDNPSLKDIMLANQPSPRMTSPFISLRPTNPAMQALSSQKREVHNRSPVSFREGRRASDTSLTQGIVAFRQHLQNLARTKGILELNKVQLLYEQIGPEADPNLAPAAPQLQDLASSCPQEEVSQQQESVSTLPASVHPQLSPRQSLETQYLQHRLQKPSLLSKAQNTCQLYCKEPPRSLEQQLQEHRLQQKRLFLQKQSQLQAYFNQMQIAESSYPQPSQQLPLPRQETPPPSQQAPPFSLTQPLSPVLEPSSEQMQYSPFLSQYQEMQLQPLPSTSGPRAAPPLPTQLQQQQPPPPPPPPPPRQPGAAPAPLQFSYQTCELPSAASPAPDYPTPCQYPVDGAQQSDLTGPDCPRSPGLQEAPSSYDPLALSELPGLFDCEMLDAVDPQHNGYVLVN
Mitogen-activated protein kinase 14, sequence (Q16539 whole entry): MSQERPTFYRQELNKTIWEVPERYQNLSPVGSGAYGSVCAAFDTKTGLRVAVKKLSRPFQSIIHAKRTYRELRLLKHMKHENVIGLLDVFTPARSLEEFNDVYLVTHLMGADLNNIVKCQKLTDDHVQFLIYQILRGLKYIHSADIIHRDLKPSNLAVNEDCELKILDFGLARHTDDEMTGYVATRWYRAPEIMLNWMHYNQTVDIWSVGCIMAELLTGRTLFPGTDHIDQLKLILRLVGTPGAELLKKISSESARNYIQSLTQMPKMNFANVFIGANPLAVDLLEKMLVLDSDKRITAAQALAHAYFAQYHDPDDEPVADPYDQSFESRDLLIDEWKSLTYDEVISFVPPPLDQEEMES
Cyclin-dependent kinase 18 (Homo sapiens), sequence (Q07002 whole entry): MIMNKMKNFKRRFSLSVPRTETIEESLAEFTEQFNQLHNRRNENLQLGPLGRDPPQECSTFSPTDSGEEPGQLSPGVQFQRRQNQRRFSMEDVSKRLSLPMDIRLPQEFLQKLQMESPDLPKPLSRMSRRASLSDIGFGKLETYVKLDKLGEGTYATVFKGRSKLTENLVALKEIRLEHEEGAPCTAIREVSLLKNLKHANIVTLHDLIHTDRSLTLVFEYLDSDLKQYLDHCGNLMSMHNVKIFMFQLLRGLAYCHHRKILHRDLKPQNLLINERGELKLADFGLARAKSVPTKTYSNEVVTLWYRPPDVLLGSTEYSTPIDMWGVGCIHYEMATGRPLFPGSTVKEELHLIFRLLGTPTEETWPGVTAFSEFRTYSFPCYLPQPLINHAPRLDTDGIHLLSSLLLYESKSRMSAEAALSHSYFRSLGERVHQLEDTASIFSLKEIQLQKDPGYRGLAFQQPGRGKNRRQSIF
Tyrosine-protein kinase Fes/Fps, sequence (P07332 whole entry): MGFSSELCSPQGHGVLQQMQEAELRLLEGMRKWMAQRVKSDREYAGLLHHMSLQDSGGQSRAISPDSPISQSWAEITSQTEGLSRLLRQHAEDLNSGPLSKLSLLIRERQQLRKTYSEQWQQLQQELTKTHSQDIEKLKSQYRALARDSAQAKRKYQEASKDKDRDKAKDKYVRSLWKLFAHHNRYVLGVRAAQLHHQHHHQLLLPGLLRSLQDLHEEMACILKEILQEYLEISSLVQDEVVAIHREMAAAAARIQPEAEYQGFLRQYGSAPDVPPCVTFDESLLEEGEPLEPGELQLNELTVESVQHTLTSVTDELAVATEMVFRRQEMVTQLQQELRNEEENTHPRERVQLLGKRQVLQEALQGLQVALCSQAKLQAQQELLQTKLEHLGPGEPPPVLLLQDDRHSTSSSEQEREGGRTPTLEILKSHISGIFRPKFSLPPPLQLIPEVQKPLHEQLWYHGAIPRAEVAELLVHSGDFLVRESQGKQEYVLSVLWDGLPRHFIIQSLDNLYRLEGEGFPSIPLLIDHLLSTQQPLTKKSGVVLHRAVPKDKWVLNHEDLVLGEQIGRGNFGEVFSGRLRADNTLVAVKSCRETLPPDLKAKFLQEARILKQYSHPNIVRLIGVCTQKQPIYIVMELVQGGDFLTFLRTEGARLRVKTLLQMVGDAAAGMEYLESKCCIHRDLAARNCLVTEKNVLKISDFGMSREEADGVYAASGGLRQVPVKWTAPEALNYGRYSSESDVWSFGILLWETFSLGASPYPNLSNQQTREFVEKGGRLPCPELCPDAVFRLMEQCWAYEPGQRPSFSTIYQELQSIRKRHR
Serine/threonine-protein kinase 4 (Homo sapiens), sequence (Q13043 whole entry, looked up): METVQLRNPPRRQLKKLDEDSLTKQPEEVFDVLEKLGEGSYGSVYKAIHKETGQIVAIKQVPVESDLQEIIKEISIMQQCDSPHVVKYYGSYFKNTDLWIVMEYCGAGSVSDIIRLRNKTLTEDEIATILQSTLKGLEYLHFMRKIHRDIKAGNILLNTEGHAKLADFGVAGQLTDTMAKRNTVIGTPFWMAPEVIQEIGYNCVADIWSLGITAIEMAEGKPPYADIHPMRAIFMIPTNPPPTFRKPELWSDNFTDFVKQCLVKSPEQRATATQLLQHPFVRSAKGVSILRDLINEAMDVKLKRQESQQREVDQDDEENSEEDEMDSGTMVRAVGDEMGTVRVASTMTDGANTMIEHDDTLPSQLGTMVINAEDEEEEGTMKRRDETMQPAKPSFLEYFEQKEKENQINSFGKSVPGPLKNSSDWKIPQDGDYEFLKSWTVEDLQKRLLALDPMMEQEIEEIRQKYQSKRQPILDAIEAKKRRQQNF
Cyclin-dependent kinase 10 (Homo sapiens), sequence (Q15131 whole entry): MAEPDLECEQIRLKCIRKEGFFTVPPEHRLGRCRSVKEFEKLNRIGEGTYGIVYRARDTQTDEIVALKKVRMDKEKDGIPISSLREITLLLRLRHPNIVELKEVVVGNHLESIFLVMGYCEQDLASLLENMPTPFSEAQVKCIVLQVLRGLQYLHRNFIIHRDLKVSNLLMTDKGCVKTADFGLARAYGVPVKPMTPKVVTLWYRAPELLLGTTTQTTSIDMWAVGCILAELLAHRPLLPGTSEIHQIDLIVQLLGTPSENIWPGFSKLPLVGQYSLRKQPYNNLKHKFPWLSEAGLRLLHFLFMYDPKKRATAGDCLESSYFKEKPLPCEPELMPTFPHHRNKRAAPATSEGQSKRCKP

## CNc1cc(Oc2cc(C(=O)Nc3cc(N4CCN(C)CC4)cc(C(F)(F)F)c3)ccc2C)ncn1
[1]
  inhibition: 15.1%
[2]
  inhibition: 12.8%
[3]
  inhibition: 59.3%

## CCN1CCN(Cc2ccc(NC(=O)c3ccc(C)c(Oc4ccnc5[nH]ccc45)c3)cc2C(F)(F)F)CC1
[4]
  percent of control: 2.2%
[5]
  inhibition: 12%
[6]
  inhibition: 98.5%
[7]
  inhibition: 94%
[8]
  inhibition: inactive

## CCN1CCN(Cc2ccc(NC(=O)c3ccc(C)c(/C=C/c4cnc5[nH]ccc5c4OC)c3)cc2C(F)(F)F)CC1
[9]
  inhibition: 84%
[10]
  residual activity: 25%
[11]
  inhibition: 17.4%
[12]
  inhibition: 26%
[13]
  inhibition: 14.1%
[14]
  inhibition: 100%
